# Test results as given in ChEMBL document CHEMBL4680319, “Synthesis and evaluation of tiaprofenic acid-derived UCHL5 deubiquitinase inhibitors” (Bioorg Med Chem, 2021).
# pIC50: −log10 of the molar value. Calls of active or inactive are those of the source. The calls are words filed in the database; no cut-off is given here.
# Columns and labels:
# [1] = biological target: T1, Ubiquitin carboxyl-terminal hydrolase isozyme L5 (Homo sapiens, UniProt Q9Y5K5); test: (§1) Inhibition of N-terminal His6-tagged recombinant human UCHL5 expressed in Escherichia coli BL21 (DE3) codon cells assessed as reduction in cleavage of Ubiquitin-Rhodamine110-glycine to Ubiquitin and Rhodamine110-glycine using Ub-Rho 110 as substrate incubated for 30 mins by fluorescence based assay
# T1 sequence (Q9Y5K5 whole entry): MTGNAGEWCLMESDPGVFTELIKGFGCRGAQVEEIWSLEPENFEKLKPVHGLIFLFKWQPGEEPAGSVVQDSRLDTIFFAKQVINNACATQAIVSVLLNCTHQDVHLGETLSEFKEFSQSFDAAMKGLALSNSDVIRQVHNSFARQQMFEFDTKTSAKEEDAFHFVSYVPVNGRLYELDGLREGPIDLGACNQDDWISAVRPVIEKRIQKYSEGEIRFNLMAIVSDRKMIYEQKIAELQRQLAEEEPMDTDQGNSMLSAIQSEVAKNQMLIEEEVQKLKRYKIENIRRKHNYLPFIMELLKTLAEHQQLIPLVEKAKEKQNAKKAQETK
# Summary of the method: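 His-tagged human UCHL5 from pET151 in E. coli BL21(DE3) codon+ RIL, Ni-NTA purified; 0.464 nM enzyme, 1 μM Ub-Rho in 50 mM Tris-HCl pH 7.5, 150 mM NaCl, 0.1 mg/ml ovalbumin, 0.5 mM EDTA, 2.5 mM DTT; started by enzyme addition.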
# Homo sapiens = organism: Homo sapiens; test: as §1, with “[…] N-terminal GST/His6-tagged RPN13” for “expressed”, “substrate at 100 uM” for “substrate”, “assay relative to control” for “assay”
# Summary of the method: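 UCHL5 (0.464 nM, His-tagged, Ni-NTA purified from E. coli) combined with separately expressed Rpn13 (915 nM); each derivative tested at 100 μM. Buffer 50 mM Tris-HCl pH 7.5, 150 mM NaCl, 0.1 mg/ml ovalbumin, 0.5 mM EDTA, 2.5 mM DTT. Reaction started with UCHL5; Ub-Rho 1 μM; fluorescence ex 485/em 535 nm read over 30 min at RT. n = 2 independent experiments.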
# [2] = biological target: T2, Ubiquitin carboxyl-terminal hydrolase isozyme L5 (Homo sapiens) (UniProt Q9Y5K5); test: Inhibition of UCHL5 in human MDA-MB-231 cells assessed as reduction in enzyme-Ub-VS conjugation at 25 to 50 uM preincubated for 30 mins followed by incubation with Ub-VS for 11 mins in presence of Ub-VS by Western blot analysis; format: cell-based; details: dose 25-50 µM, time 41.0 min
# T2 sequence (whole entry): T1 sequence (Q9Y5K5 whole entry)
# Summary of the method: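 Lysate (20 μg protein) preincubated with inhibitor 30 min at RT in same buffer without detergent, then Ub-VS 1 μM for 11 min at RT; SDS quench, 12% SDS-PAGE, anti-UCHL5 and β-actin blot; 2 independent experiments.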
# [3] = biological target: Ubiquitin carboxyl-terminal hydrolase isozyme L1 (Homo sapiens) (UniProt P09936); test: as §1, with “of” for “of N-terminal His6-tagged”, “N-terminal MET and His6-tagged UCHL1 (Gln2 to Ala223 residues)” for “UCHL5”, “coli” for “coli BL21 (DE3) codon cells”
# Summary of the method: (§2)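 Commercial enzymes at UCHL1 1.2 nM or UCHL3 32 pM, with 1 μM Ub-Rho in 50 mM Tris-HCl pH 7.5, 150 mM NaCl, 0.1 mg/ml ovalbumin, 0.5 mM EDTA, 2.5 mM DTT.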
# [4] = biological target: T3, Ubiquitin carboxyl-terminal hydrolase isozyme L1 (Homo sapiens, UniProt P09936); test: as above; summary of the method: as §2
# T3 sequence (P09936 whole entry): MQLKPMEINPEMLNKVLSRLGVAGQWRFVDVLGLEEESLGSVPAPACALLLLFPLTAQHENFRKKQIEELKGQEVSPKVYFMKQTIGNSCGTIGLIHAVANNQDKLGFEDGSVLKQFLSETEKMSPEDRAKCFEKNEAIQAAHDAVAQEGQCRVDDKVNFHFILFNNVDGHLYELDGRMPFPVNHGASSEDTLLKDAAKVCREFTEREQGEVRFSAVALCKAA
# [5] = biological target: T4, Ubiquitin carboxyl-terminal hydrolase isozyme L3 (Homo sapiens) (UniProt P15374); test: (§3) Inhibition of recombinant human UCHL3 assessed as reduction in cleavage of Ubiquitin-Rhodamine110-glycine to Ubiquitin and Rhodamine110-glycine using Ub-Rho 110 as substrate incubated for 30 mins by fluorescence based assay; summary of the method: as §2
# T4 sequence (whole entry): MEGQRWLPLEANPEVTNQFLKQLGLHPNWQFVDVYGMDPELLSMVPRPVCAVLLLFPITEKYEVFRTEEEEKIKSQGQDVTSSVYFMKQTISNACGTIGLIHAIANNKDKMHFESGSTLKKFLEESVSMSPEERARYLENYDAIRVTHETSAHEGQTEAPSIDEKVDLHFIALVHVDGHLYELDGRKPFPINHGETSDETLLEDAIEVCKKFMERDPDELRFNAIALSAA
# [6] = biological target: T5, Ubiquitin carboxyl-terminal hydrolase isozyme L3 (Homo sapiens, UniProt P15374); test: as §3; summary of the method: as §2
# T5 sequence (P15374 whole entry): T4 sequence (whole entry)
# [7] = biological target: T2, Ubiquitin carboxyl-terminal hydrolase isozyme L5 (Homo sapiens); test: Potency index, ratio of (R)-tiaprofenic acid IC50 to test compound IC50 for inhibition of N-terminal His6-tagged recombinant human UCHL5 expressed in Escherichia coli BL21 (DE3) codon cells incubated for 30 mins by fluorescence based assay
Compound,pIC50 [1],other results
O=C(O)c1cc(Cn2cc(-c3ccc(NC(=O)c4ccccc4)cc3)nn2)cc(-c2ccccc2C(=O)O)c1,3.67,
CC(=O)Nc1cccc(-c2cn(Cc3cc(C(=O)O)cc(-c4ccccc4C(=O)O)c3)nn2)c1,4.02,
NS(=O)(=O)Nc1ccc(-c2cn(Cc3cc(C(=O)O)cc(-c4ccccc4C(=O)O)c3)nn2)cc1,4.07,
CC(C(=O)O)c1ccc(C(=O)c2cccc(-c3ccccc3C(=O)O)c2)s1 (stereo not given),4.05,Ratio IC50 [7]: 33
Nc1ccc(-c2cn(Cc3cc(C(=O)O)cc(-c4ccc(C(=O)O)cc4)c3)nn2)cc1,3.55,
Nc1ccc(-c2cn(Cc3cccc(-c4ccccc4C(=O)O)c3)nn2)cc1,3.94,
O=C(O)c1cc(Cn2cc(-c3cccnc3)nn2)cc(-c2ccccc2C(=O)O)c1,3.60,
CC(=O)Nc1ccc(-c2cn(Cc3cc(C(=O)O)cc(-c4ccccc4C(=O)O)c3)nn2)cc1,4.09,
CC(C(=O)O)c1ccc(C(=O)c2ccccc2)s1 (stereo not given) [TIAPROFENIC ACID],2.53,

# The next lines start with results.
pIC50 [1],Compound,other results
4.48,Nc1ccc(-c2cn(Cc3cc(C(=O)O)cc(-c4cccc(C(=O)O)c4)c3)nn2)cc1,inhibition (Homo sapiens): 70%; inhibition [2]: Active; inhibition [3]: Dose-dependent effect; pIC50 [4]: 4.04; inhibition [5]: Dose-dependent effect; pIC50 [6]: 4.13
4.14,Nc1cccc(-c2cn(Cc3cc(C(=O)O)cc(-c4ccccc4C(=O)O)c3)nn2)c1,
4.09,Nc1ccc(-c2cn(Cc3cc(C(=O)O)cc(-c4ccccc4C(=O)O)c3)nn2)cc1,
4.12,CC(C(=O)O)c1ccc(C(=O)c2cccc(-c3occc3C(=O)O)c2)s1 (stereo not given),
